# Tests used:
# Coxsackievirus B3 = experiment: Antiviral activity against Coxsackie virus B3 […] infected in human HeLa cells assessed as reduction of virus-induced cytopathic effect by MTT assay; format: functional, organism-based, Nancy
# In short: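 HeLa monolayers were exposed to 100 TCID₅₀ of CVB3 […] together with serial 2-fold compound dilutions below CC₅₀, in DMEM with 2% serum. Uninfected and untreated infected wells served as controls. Plates were kept at 37 °C in humidified CO₂ until virus control CPE peaked, then read by MTT. IC₅₀ is the concentration reducing CPE by 50%, as mean of three independent experiments.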
# [1] = Therapeutic index, CC50 for human HeLa cells to IC50 for Coxsackie virus B3 […]; format: cell-based; details: read-out: Ratio CC50/IC50
# In short: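 TI is CC₅₀ divided by IC₅₀. CC₅₀ comes from a 48 h HeLa MTT viability assay; IC₅₀ comes from an MTT-read CPE-inhibition assay with 100 TCID₅₀ CVB3 […] in HeLa cells. Both use DMEM with 2% serum at 37 °C and are means of three independent experiments.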
# [2] = Cytotoxicity against human HeLa cells after 48 hrs by MTT assay; format: cell-based
# In short: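 HeLa monolayers were treated with compound at 200–6.25 µg/mL in DMEM with 2% serum for 48 h at 37 °C. MTT (0.5 mg/mL in PBS) was added for 4 h, then DMSO for 30 min at room temperature, and OD was read at 570/630 nm. CC₅₀ was taken from the mean dose-response curve of three independent experiments.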
# [3] = Enterovirus B, Nancy, HeLa, read-out: IC50
SMILES,IC50 (Coxsackievirus B3; hela),selectivity ratio [1],IC50 (Coxsackievirus B3; [3]) [µg/mL],CC50 at 48 h [2] [µg/mL]
C[C@@H]1CO[C@@]2(C[C@@H]1OC(=O)c1ccc(O)cc1)O[C@@H]1C[C@@H](C(=O)O[C@@H]3O[C@H](CO)[C@@H](O)[C@H](O)[C@H]3O[C@@H]3O[C@H](CO)[C@@H](O)[C@H](O)[C@H]3O)C[C@@H](O)[C@]1(O)C2=O [4'-HYDROXYPHYLLAEMBLICIN B],Not Active,–,–,–
COC(=O)[C@H]1C[C@@H](O)[C@]2(O)C(=O)[C@]3(C[C@H](OC(=O)c4ccccc4)[C@H](C)CO3)O[C@@H]2C1 [PHYLLAEMBLIC ACID METHY ESTER],–,9.8,21.8,214
C[C@@H]1CO[C@@]2(C[C@@H]1OC(=O)c1ccccc1)O[C@@H]1C[C@@H](C(=O)O)C[C@@H](O)[C@]1(O)C2=O [PHYLLAEMBLIC ACID],Not Active,–,–,–
C[C@@H]1CO[C@@]2(C[C@@H]1OC(=O)c1ccccc1)O[C@@H]1C[C@@H](C(=O)O[C@@H]3O[C@H](CO)[C@@H](O)[C@H](O)[C@H]3O)C[C@@H](O)[C@]1(O)C2=O [PHYLLAEMBLICIN A],Not Active,–,–,–
C[C@@H]1CO[C@@]2(C[C@@H]1OC(=O)c1ccccc1)O[C@@H]1C[C@@H](C(=O)O[C@@H]3O[C@H](CO)[C@@H](O)[C@H](O)[C@H]3O[C@@H]3O[C@H](CO)[C@@H](O)[C@H](O)[C@H]3O)C[C@@H](O)[C@]1(O)C2=O [PHYLLAEMBLICIN B],–,6.4,7.8,50.2
C[C@@H]1CO[C@@]2(C[C@@H]1OC(=O)c1ccccc1)O[C@@H]1C[C@@H](C(=O)O[C@@H]3O[C@H](CO)[C@@H](O)[C@H](O)[C@H]3O[C@@H]3O[C@H](CO)[C@@H](O)[C@H](O)[C@H]3O[C@@H]3OC[C@@H](O)[C@@H](O)[C@@H]3O)C[C@@H](O)[C@]1(O)C2=O [PHYLLAEMBLICIN C],–,6.2,11,67.7
C[C@@H]1CO[C@@]2(C[C@@H]1OC(=O)c1ccccc1)O[C@@H]1C[C@@H](C(=O)O[C@@H]3O[C@H](CO)[C@@H](O)[C@H](O)[C@H]3O[C@@H]3O[C@H](CO)[C@@H](O)[C@H](O)[C@H]3O[C@@H]3OC[C@H](O)[C@@H](O)[C@@H]3O)C[C@@H](O)[C@]1(O)[C@H]2O [PHYLLAEMBLICIN E],Not Active,–,–,–
C[C@@H]1CO[C@@]2(C[C@@H]1OC(=O)c1ccccc1)O[C@@H]1C[C@@H](C(=O)OC[C@H]3O[C@@H](O[C@H]4[C@H](OC(=O)[C@H]5C[C@@H](O)[C@]6(O)C(=O)[C@]7(C[C@H](OC(=O)c8ccccc8)[C@H](C)CO7)O[C@@H]6C5)O[C@H](CO)[C@@H](O)[C@@H]4O)[C@H](O)[C@@H](O)[C@@H]3O)C[C@@H](O)[C@]1(O)C2=O [PHYLLAEMBLICIN F],Not Active,–,–,–
NC(=O)c1ncn([C@@H]2O[C@H](CO)[C@@H](O)[C@H]2O)n1 [RIBAVIRIN],–,21,20.3,426

# From ChEMBL document CHEMBL1152344, “Anti-coxsackie virus B3 norsesquiterpenoids from the roots of Phyllanthus emblica” (J Nat Prod, 2009)
